For 96 compounds, cytotoxicity results are on record in ChEMBL document CHEMBL4513216, “Probing the Open Global Health Chemical Diversity Library for Multistage-Active Starting Points for Next-Generation Antimalarials” (ACS Infect Dis, 2020).

This data set can be described thus: Toxicity liver stage against HepG2, at 10uM. To be noted: human, HepG2-A16-CD81EGFP cells; read-out: INHIBITION
In kind it is cell-based. The arrangement: test concentration 10 uM, cell line HepG2-A16-CD81EGFP. In outline:
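Uninfected HepG2-A16-CD81EGFP cells, 3 × 10^3 per well, 1536-well, plated on prespotted compound at 10 μM final, parasite-free screening media added to match infected plates; puromycin 10 μM positive, DMSO 0.5% negative; run in parallel with 48 h PbLuc assay at 37 °C, 5% CO2; viability by CellTiter-Glo luminescence, normalized to controls.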
For `NC(=O)c1nc(-c2cccc(Cl)c2)oc1N`, the cytotoxicity at 10 µM is 2.69%.
For `COCCN1C(=O)CO[C@H]2CN(S(=O)(=O)c3ccccc3)C[C@H]21` the value was -0.843%.
The same measure for `O=C1COC[C@H]([C@H](O)c2ccc(NC(=O)c3ccco3)cc2)N1`: -2.33%; for `O=C(NCCS(=O)(=O)N1CCN(c2ncccn2)CC1)C1CC1`: -4.15%; for `COCC(=O)N1CC[C@H]2C[C@H](c3nnc(C4CC4)o3)O[C@@H]2C1`: 4.85%.
For `CC1c2ncc(Cn3cncn3)n2CCN1C(=O)c1cscn1` (stereo unspecified) the value was -17.5%; for `CN1CCN(C[C@@H]2OC[C@H]3CN(Cc4ccncc4)CC[C@H]32)CC1`, 1.96%.
On to `CS(=O)(=O)N1CCOCC2(CCN(C(=O)c3cnccn3)CC2)C1`, for which the cytotoxicity at 10 µM was -0.152%.
For `Cc1cc(SCC(N)=O)nc(-c2ccc(F)cc2)n1` the value was -3.42%.
For `O=C1CSC(c2ccc3c(c2)OCO3)c2cn[nH]c2N1` (stereo unspecified) the value was 4.29%; for `Cc1occc1C(=O)N1CCC2(CCC(C(=O)NCC3CC3)O2)CC1` (stereo unspecified), 9.53%.
For `CCOCC1CN(S(C)(=O)=O)Cc2ncn(CC3CC3)c21` (stereo unspecified) the value was -12%.
As to `O=c1c2cc3c(cc2nnn1Cc1cccc(F)c1)OCCO3`, the cytotoxicity at 10 µM turned out to be 6.39%.
The same measure for `CCCN(c1ccccc1C(=O)O)S(=O)(=O)c1ccc2ccccc2c1`: -2.32%.
With `CCN1CCCC(O)(CNCc2ccc3c(c2)OCO3)C1` (stereo unspecified), the cytotoxicity at 10 µM is 2.34%.
The same measure for `CCCc1nc(N(C)Cc2ccco2)c2c(n1)c(C)nn2CC`: 16.9%.
The same measure for `COCCCNC(=O)c1nnsc1-c1ccccc1`: 5.09%; for `CC(NC(=O)C1CCCCC1)c1cc(O)nc(-c2cccnc2)n1` (stereo unspecified): 5.84%; for `CNC(=O)C1CN(C)CCN1c1nc(C)cc(C)n1` (stereo unspecified): 15.3%.
For the compound `CC(=O)N[C@@H]1CN(C(=O)Cc2coc3cc(C)ccc23)C[C@H]1O`, the cytotoxicity at 10 µM turned out to be 5.84%.
For `Cc1cc(N(C)C)nc(C2(C)CCNCC2)n1` the value was 7.79%; for `O=C(N[C@@H]1CC[C@@H](N2CCCC2)[C@@H]1O)c1cc2ccccc2[nH]1`, -4.92%.
In the case of `COc1ccc(-c2cc(C(=O)NCCn3ccnc3)n(C)n2)cc1`, the cytotoxicity at 10 µM stood at 3.86%.
For `CC(=O)N[C@@H]1CN(C(=O)CC2CCOCC2)C[C@H]1O` the value was -3.3%; for `Cc1ccc(CN2CCCC(c3cncc(C)n3)C2)cn1` (stereo unspecified), -9.35%; for `Cc1ncsc1-c1nnc(C2CCN(Cc3cccc(Cl)c3)CC2)o1`, -8.19%.
For `CCc1ccc(S(=O)(=O)Nc2ccncc2)s1` the value was 0.453%.
For `CC(Cc1ccccc1F)C(=O)Nc1cccc(OCC(N)=O)c1` (stereo unspecified) the value was -1.34%; for `CC(C)OCCNC1(c2ccc(Cl)cc2)CCOCC1`, 5.5%.
Take `Cn1ccnc1-c1cccc(NC(=O)NCC(=O)NC(C)(C)C)c1`: the cytotoxicity at 10 µM is -3.84%.
For `CC(C)Oc1cccc(C(O)CNC(=O)NCc2cccs2)c1` (stereo unspecified) the value was -2.79%; for `Cc1nnc2n1CCN(C(=O)c1cn(-c3ccc(F)cc3)nn1)C2`, -149%; for `Cc1nc(C)n(CC2CCCN2CC(=O)Nc2cccnc2)n1` (stereo unspecified), 2.04%.
The same measure for `CCN(Cc1ccoc1)C(=O)c1cc(C)c(C)c(S(N)(=O)=O)c1`: -1.69%; for `CCC(C)NC(=O)CCc1ccnc2ccccc12` (stereo unspecified): 5.44%; for `O=C(CC1CCCO1)NCCc1ccc(Br)cc1F` (stereo unspecified): -7.78%.
The same measure for `O=C(NC1CCCN(c2ccccc2Cl)C1)c1nc(=O)[nH][nH]1` (stereo unspecified): -10.9%; for `COc1ccccc1C1CCN(C(=O)c2ncccc2OC(C)C)C1` (stereo unspecified): -0.67%; for `CC(C)N(C(=O)CCc1cccc(F)c1)C1CCOCC1`: -5.21%.
Regarding `CC(=O)N(C)Cc1cccc(NC(=O)N(C)CCc2cccs2)c1`, the cytotoxicity at 10 µM is -2.67%.
The same measure for `CC1(CNC(=O)NCc2ccsc2)CCCS1` (stereo unspecified): 1.82%; for `CN(CCNC(=O)N1CCN(Cc2ccon2)CC1)C1CCCC1`: 15.6%; for `CC(Cn1cccn1)NC(=O)Nc1ccc(F)cc1` (stereo unspecified): 19.7%.
Consider `O=C(NC1CCCN(c2ncccn2)C1)c1ccoc1` (stereo unspecified), for which the cytotoxicity at 10 µM is -4.56%.
The same measure for `COCCOCC(=O)Nc1ccc(Br)cc1F`: -10.5%; for `Cc1nnn2c1COC(CNC(=O)c1cccn1C)C2` (stereo unspecified): 6.09%; for `CCNc1ncc(CN2C[C@@H](CN3CCC(CO)CC3)[C@@H](CO)C2)cn1`: -6.03%.
For `Cc1nn(CCNS(=O)(=O)NCc2ccccc2)c(C)c1Cl` the value was -6.49%; for `Cn1c(CN2CCC(O)CC2)nnc1C1CCCN(c2ccncc2)C1` (stereo unspecified), 9.29%.
The same measure for `Cn1cnnc1SCC(=O)NC1CC(=O)N(CCc2ccccc2)C1` (stereo unspecified): 3.03%.
As to `Cc1ncccc1Oc1ncnc(N2CCC(O)(CO)CC2)c1C`, the cytotoxicity at 10 µM is -2.4%.
`CCn1cnnc1CCNCc1c[nH]nc1-c1ccc(F)cc1`: the cytotoxicity at 10 µM is 1.31%.
The same measure for `CN(Cc1cc(C2CC2)[nH]n1)Cc1cc2ccc(F)cc2[nH]c1=O`: 7.84%; for `COCC(=O)N1CCN(C(=O)Cc2cccs2)[C@H]2CS(=O)(=O)C[C@H]21`: 2.21%; for `Cc1nc(-c2ccncc2)ncc1C(C)NC(=O)Cn1ccccc1=O` (stereo unspecified): 4.01%.
The same measure for `CN(CC1(CO)CCC1)C(=O)c1cc(COc2ccccc2F)[nH]n1`: 12.1%.
The same measure for `CCC(=O)N1Cc2nnc(C3CCOCC3)n2C(Cc2c[nH]cn2)C1` (stereo unspecified): -11.2%; for `Cc1cccc2c1nc(CCO)n2-c1ccc(N)nc1`: -1.32%; for `CC/C=C(\C)CN1CCC(CNC(=O)c2ccnc(N)c2)C1` (stereo unspecified): 8.32%.
Turning to `Cn1cc(Cl)c(CN2CCn3nc(C(=O)N4CCCC4)cc3C2)n1`, the cytotoxicity at 10 µM stood at 2.42%.
The same measure for `CCn1ccnc1CNC1CC(=O)N(CCc2cccc(Cl)c2)C1` (stereo unspecified): -127%; for `CN(CCC1CCOCC1)C(=O)C1CCC(=O)N(Cc2ccccn2)C1` (stereo unspecified): -2.06%.
The same measure for `CCN(CCc1nc2cc(C)ccc2[nH]1)C(=O)[C@@H](N)COC`: -2.64%.
The same measure for `Cc1ccc2c(c1)c(CNC(=O)C1CC(=O)N(C3CC3)C1)nn2C` (stereo unspecified): -0.502%; for `Cc1ncc(C(=O)N2CCCC(C(=O)c3nccn3C)C2)c(O)n1` (stereo unspecified): -2.28%.
For the compound `CN1C[C@@H](n2cnc(-c3ccccc3)c2-c2c[nH]cn2)C[C@H]1C(=O)O`, the cytotoxicity at 10 µM is 0.791%.
For `CC(CC#N)n1ccc(C(F)(F)F)n1` (stereo unspecified) the value was -8.88%.
Regarding `CCN(C(C)=O)c1nc(CN2CCCC2Cn2cncn2)cs1` (stereo unspecified), the cytotoxicity at 10 µM was -5.15%.
The same measure for `CCOc1ccc(Cl)c(C(=O)N2CCN(C(=O)OC)CC2)n1`: -6.33%; for `C=C(C)CN1CCC(NC(=O)c2scnc2C)CC1`: -6.35%; for `CC(=O)N(Cc1noc(C2CC2)n1)C1CCN(Cc2ccccc2)C1` (stereo unspecified): -5.59%.
`Cc1cc(C(=O)N2CCCN(Cc3nccn3C(C)C)CC2)no1`: the cytotoxicity at 10 µM is -2.72%.
The same measure for `Cc1noc2ncc(C(=O)NCC3CCCOC3)cc12` (stereo unspecified): -8.42%.
For `Cc1c(C(=O)NCc2ccnc(OCC(F)(F)F)c2)cnn1C` the value was -5.78%; for `CCOc1cccc2c1OCC(C(=O)NS(=O)(=O)c1c(C)noc1C)=C2`, -12.1%; for `CC(C)c1cnc(CN(C)C2CCN(CCn3cc(C#N)cn3)C2)o1` (stereo unspecified), -4.98%.
For `Cc1nccn1C1CCCN(C(=O)c2cccc(Cn3ccnc3)c2)C1` (stereo unspecified) the value was -24.6%.
Turning to `COc1cc(OC)cc(C(=O)N(C)Cc2nnc3ccccn23)c1`, the cytotoxicity at 10 µM is -26.9%.
The same measure for `CC(C)c1nc(C2CCCN(C(=O)c3ccc4[nH]nnc4c3)C2)no1` (stereo unspecified): 7.34%; for `CCN(Cc1ccc2c(c1)OCO2)Cc1nc2c(cnn2C)c(=O)[nH]1`: -21%; for `Cc1ccsc1C(=O)N1CCN(Cc2cscn2)CC1`: -12%.
The same measure for `CN(C)c1cc(CNC(=O)c2cnccn2)ccn1`: -17.7%; for `CC1CN(C(=O)c2ccn(-c3cccc(Cl)c3)n2)CCO1` (stereo unspecified): -5.25%.
For `CNC(=O)C1CCN(C(=O)c2ccn(-c3ccc(F)cc3)n2)CC1` the value was -2.7%; for `COc1c(CNCc2cccc(CS(C)(=O)=O)c2)c(C)nn1C`, -5.6%; for `Cc1cnn(CC2CCCN2C(=O)c2cccc(CC#N)c2)c1` (stereo unspecified), -8.62%.
As for `COCCc1noc(CN2CCCC2Cn2cc(C)cn2)n1` (stereo unspecified), the cytotoxicity at 10 µM was -3.32%.
The same measure for `CC1(C)Cc2cc(-c3cncn3CCNC3CCS(=O)(=O)C3)ccc2O1` (stereo unspecified): 2.95%; for `c1cnc(N2CCCC3(COCCN(CC4CC4)C3)C2)nc1` (stereo unspecified): 3.22%.
The same measure for `CN1CC(=O)N(c2ccsc2)CC12CCN(S(=O)(=O)C1CC1)C2` (stereo unspecified): -0.298%; for `CCO[C@@H]1CN(Cc2scnc2C)[C@@H]2CCCO[C@@H]21`: -151%; for `Cc1ccc2c(n1)N(CCn1cccn1)CCN(CC1CC1)C2`: 8.83%.
For `O=C(c1ccco1)N1CCO[C@@H]2CN(Cc3nccs3)CC[C@@H]2C1` the value was -111%; for `O=C(Nc1cccnc1)[C@H]1CN(C2CCCC2)C[C@H]2OCC[C@@H]12`, 9.81%.
Turning to `COc1ccc(S(=O)(=O)N2Cc3c(CN(C)C)nn(C)c3C2)cc1`, the cytotoxicity at 10 µM amounted to 3.94%.
Consider `CC(=O)N1CCN(Cc2ccc(F)cc2)CC2(CC(=O)N(C)C2)C1` (stereo unspecified), for which the cytotoxicity at 10 µM is -2.78%.
